The values that follow come from ChEMBL document CHEMBL1123899, “Nucleic acid related compounds. 51. Synthesis and biological properties of sugar-modified analogues of the nucleoside antibiotics tubercidin, toyocamycin, sangivamycin, and formycin” (1987).

Values after ≈ are worked out from the molar mass of the structure shown.

In one test the test system is Coxsackievirus B4. Put plainly: Minimum inhibitory concentration required to reduce Coxsackie virus type B-4-induced cytopathogenicity by 50%. The class given is functional. (In general: Cytopathic effects are the visible damage that an infection or toxin causes in cultured cells.)
The test system of the next test is Human alphaherpesvirus 1. Nature of the test: Minimum inhibitory concentration required to reduce Herpes simplex virus type 1 (HSV-1, strain KOS) induced cytopathogenicity by 50%. The class given is functional.
The test system of a further test is HeLa. Nature of the test: Minimum cytotoxic concentration required to cause a microscopically detectable alteration of normal cell morphology in Hela cells. The class given is functional, Homo sapiens. Summed up: (§1)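 Cytotoxicity read microscopically as the minimum concentration producing a detectable alteration of normal cell morphology, in PRK, HeLa or Vero cell cultures. Average of two to three separate experiments.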

The subject of test [1] is L1210. Nature of the test: Inhibition of murine leukemia L1210 cell growth. The class given is functional. The settings on record: Mus musculus. Summed up:
(§2)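 Murine L1210 leukemia cells; MIC50 is the concentration reducing cell growth, or incorporation of [methyl-3H]dThd into TCA-insoluble material (DNA synthesis), by 50%. Average of at least three separate experiments.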

For test [2], the system named is L1210. Nature of the test: Minimum inhibitory concentration required to reduce incorporation of [4,5-3H]leucine into TCA-insoluble material from murine leukemia L1210 cells. The class given is functional. The settings on record: Mus musculus. Summed up:
(§3)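 Murine L1210 leukemia cells were exposed to compound and incorporation of [4,5-3H]leucine (protein) or [5-3H]Urd (RNA) into TCA-insoluble material was measured. MIC50 is the concentration reducing incorporation by 50%. Values are averages of at least three separate experiments.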

Test [3] deals with L1210. Nature of the test: Minimum inhibitory concentration required to reduce incorporation of [5-3H]-Urd into TCA-insoluble material from murine leukemia L1210 cells. Particulars: Mus musculus. The class given is functional. The method, boiled down: as §3
In test [4] the test system is L1210. Put plainly: Minimum inhibitory concentration required to reduce incorporation of [methyl-3H]dThd into TCA-insoluble material from murine leukemia L1210 cells. The class given is functional. Particulars: Mus musculus. Summed up: as §2
Another test concerns Measles morbillivirus. Nature of the test: Minimum inhibitory concentration required to reduce measles virus induced cytopathogenicity by 50%. The class given is functional.
A further test relates to Human respirovirus 3. Nature of the test: Minimum inhibitory concentration required to reduce parainfluenza type 3 induced cytopathogenicity by 50%. The class given is functional.
Another test concerns Poliovirus 1. Nature of the test: Minimum inhibitory concentration required to reduce Polio virus type 1 induced cytopathogenicity by 50%. The class given is functional. The settings on record: Enterovirus C.
For another test, the species on record is Oryctolagus cuniculus. Nature of the test: Minimum cytotoxic concentration required to cause a microscopically detectable alteration of normal cell morphology in primary rabbit kidney cells. The class given is functional. Summed up:
as §1

The test system of test [5] is Mammalian orthoreovirus 1. Nature of the test: Minimum inhibitory concentration required to reduce reo virus type 1 induced cytopathogenicity by 50%. The class given is functional.
In a further test the test system is Sindbis virus. Put plainly: Minimum inhibitory concentration required to reduce sindbis virus induced cytopathogenicity by 50%. The class given is functional.
Test [6] concerns Vesicular stomatitis virus. Nature of the test: Minimum inhibitory concentration required to reduce Vesicular stomatitis virus (VSV) induced cytopathogenicity by 50%. The class given is functional.
In test [7] the test system is Vesicular stomatitis virus. Put plainly: Minimum inhibitory concentration required to reduce vesicular stomatitis virus (VSV) induced cytopathogenicity by 50%. The class given is functional.
A further test deals with Vero. Put plainly: Minimum cytotoxic concentration required to cause a microscopically detectable alteration of normal cell morphology in Vero cells. The class given is functional, Chlorocebus sabaeus. The method, boiled down:
as §1

A further test deals with Human alphaherpesvirus 2. Put plainly: Minimum inhibitory concentration required to reduce Herpes simplex virus type 2 (HSV-2 strain G) induced cytopathogenicity by 50%. The class given is functional.

For the compound `N#Cc1cn(C2OC(CO)CC2O)c2ncnc(N)c12` (configuration not stated), the MIC50 in the test with Coxsackievirus B4 was greater than 1 µg/mL; with Coxsackievirus B4 (Enterovirus B, read-out: MIC50) it was 0.7 µg/mL (≈ 2.54 µM); against Human alphaherpesvirus 1, greater than 0.4 µg/mL; in the test on L1210 [1], 0.02 µg/mL (≈ 0.0727 µM); in the test on L1210 [2], 0.113 µg/mL (≈ 0.411 µM); in the test with L1210 [3] it was 0.16 µg/mL (≈ 0.581 µM). In addition, the MIC50 was 93 µg/mL (≈ 338 µM) against L1210 [4]; greater than 1 µg/mL in the test on Measles morbillivirus; 0.4 µg/mL (≈ 1.45 µM) against Human respirovirus 3; greater than 1 µg/mL in the test with Poliovirus 1; 0.7 µg/mL (≈ 2.54 µM) in [5]; 0.7 µg/mL (≈ 2.54 µM) in the test on Sindbis virus. Moreover, the MIC50 in test [6] was greater than 1 µg/mL; in test [7] it was greater than 1 µg/mL; against Human alphaherpesvirus 2, greater than 0.4 µg/mL. The MTC with HeLa, in the test listed under Oryctolagus cuniculus and in the test with Vero was 1 µg/mL in each case.
On to `Nc1ncnc2c1ccn2[C@@H]1O[C@H](CO)[C@@H](O)[C@@H]1O`, for which the MIC50 in the test with Coxsackievirus B4 (Enterovirus B, read-out: MIC50) is greater than 400 µg/mL; against Human alphaherpesvirus 1 it was 125 µg/mL (≈ 469 µM); against L1210 [1] it was 7 µg/mL (≈ 26.3 µM); against L1210 [2], 151 µg/mL (≈ 567 µM); with L1210 [3] it was 237 µg/mL (≈ 890 µM); against L1210 [4], 32 µg/mL (≈ 120 µM). For the same compound, the MIC50 is greater than 400 µg/mL against Measles morbillivirus; 300 µg/mL (≈ 1130 µM) against Human respirovirus 3; greater than 400 µg/mL against Poliovirus 1; greater than 400 µg/mL in test [5]; greater than 400 µg/mL with Sindbis virus; greater than 350 µg/mL in test [6]. Also, the MIC50 in [7] was greater than 400 µg/mL; in the test with Human alphaherpesvirus 2, 40 µg/mL (≈ 150 µM). The MTC with HeLa, in the test listed under Oryctolagus cuniculus and in the test with Vero was greater than 400 µg/mL in each case.
On to `Nc1ncnc2c([C@H]3C[C@H](O)[C@@H](CO)O3)n[nH]c12`, for which the MIC50 in the test with Coxsackievirus B4 (Enterovirus B, read-out: MIC50) is greater than 400 µg/mL; in the test with Human alphaherpesvirus 1 it was greater than 400 µg/mL; in the test with L1210 [1], 867 µg/mL (≈ 3450 µM); in the test with L1210 [2], greater than 1000 µg/mL; in the test on L1210 [3], greater than 100 µg/mL; with L1210 [4], greater than 1000 µg/mL. Moreover, the MIC50 (in the test on Measles morbillivirus; against Human respirovirus 3; with Poliovirus 1; in test [5]; against Sindbis virus; in test [6]) was greater than 400 µg/mL in each case. The MIC50 (in test [7]; in the test on Human alphaherpesvirus 2) was greater than 400 µg/mL each time. Further, the MTC in the test on HeLa, in the test listed under Oryctolagus cuniculus and with Vero was greater than 400 µg/mL throughout.
In the case of `N#Cc1cn([C@@H]2O[C@H](CO)[C@@H](O)[C@@H]2O)c2ncnc(N)c12`, the MIC50 in the test on Coxsackievirus B4 (Enterovirus B, read-out: MIC50) was greater than 10 µg/mL; against Human alphaherpesvirus 1, 7 µg/mL (≈ 24 µM); against L1210 [1], 2 µg/mL (≈ 6.87 µM); against L1210 [2], 4.8 µg/mL (≈ 16.5 µM); against L1210 [3], 10.3 µg/mL (≈ 35.4 µM); against L1210 [4], 14 µg/mL (≈ 48.1 µM). Besides, the MIC50 (in the test with Measles morbillivirus; in the test on Human respirovirus 3; with Poliovirus 1; in test [5]; against Sindbis virus; in [6]) was greater than 10 µg/mL in each case. Also, the MIC50 in test [7] is greater than 10 µg/mL; against Human alphaherpesvirus 2, 2 µg/mL (≈ 6.87 µM). For the same compound, the MTC in the test on HeLa, in the test listed under Oryctolagus cuniculus and with Vero was 10 µg/mL throughout.
On to `Nc1ncnc2c1ccn2[C@@H]1O[C@H](CO)[C@@H](O)[C@H]1O` [TUBERCIDIN], for which the MIC50 with Coxsackievirus B4 worked out at 0.07 µg/mL (≈ 0.263 µM); in the test on Coxsackievirus B4 (Enterovirus B, read-out: MIC50), 0.07 µg/mL (≈ 0.263 µM); against Human alphaherpesvirus 1 it was 0.1 µg/mL (≈ 0.376 µM); against L1210 [1], 0.04 µg/mL (≈ 0.15 µM); against L1210 [2], 0.173 µg/mL (≈ 0.65 µM); against L1210 [3] it was 0.29 µg/mL (≈ 1.09 µM). The MIC50 with L1210 [4] came to 5.4 µg/mL (≈ 20.3 µM); against Measles morbillivirus, 0.3 µg/mL (≈ 1.13 µM); against Human respirovirus 3, 0.07 µg/mL (≈ 0.263 µM); in the test on Poliovirus 1, 0.02 µg/mL (≈ 0.0751 µM); in test [5], 0.04 µg/mL (≈ 0.15 µM); against Sindbis virus it was 0.2 µg/mL (≈ 0.751 µM). In addition, the values for the MIC50 (in test [6]; in test [7]; with Human alphaherpesvirus 2) were 0.01 µg/mL (≈ 0.0376 µM), 0.02 µg/mL (≈ 0.0751 µM) and 0.1 µg/mL (≈ 0.376 µM), respectively. In addition, the MTC in the test with HeLa, in the test filed under Oryctolagus cuniculus and in the test on Vero was 0.4 µg/mL in each case.
